Experimental data as given in ChEMBL document CHEMBL5058577, “EUbOPEN Chemogenomics Library 2 (Multiplex)” (2022).

System: HEK-293T
Assay: Multiplex assay against HEK293T
Format: toxicity, cell-based
Settings: human
Method in brief: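 Live cells were stained at seeding with Hoechst33342, BioTracker Green Microtubule Cytoskeleton Dye, MitoTracker Red and Annexin V Alexa Fluor 680. Following compound addition, they were imaged on a CQ1 microscope at 37°C and 5% CO2 and gated by CellPathfinder machine learning into Hoechst high-intensity objects or normal cells, with normal cells split into healthy, pyknosed or fragmented nuclei and pyknosed cells into mitotic or apoptotic. Tubulin, mitochondrial-mass and membrane-permeability phenotypes are per cents of healthy-nucleus cells.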

[1] = 12 h, 1 µM, compound concentration 1 uM, replicate 1
[2] = 12 h, 1 µM, compound concentration 1 uM, replicate 2
[3] = 12 h, 10 µM, compound concentration 10 uM, replicate 1
[4] = 12 h, 10 µM, compound concentration 10 uM, replicate 2
[5] = 24 h, 1 µM, compound concentration 1 uM, replicate 1
[6] = 24 h, 1 µM, compound concentration 1 uM, replicate 2
[7] = 24 h, 10 µM, compound concentration 10 uM, replicate 1
[8] = 24 h, 10 µM, compound concentration 10 uM, replicate 2
[9] = 48 h, 1 µM, compound concentration 1 uM, replicate 1
[10] = 48 h, 1 µM, compound concentration 1 uM, replicate 2
[11] = 48 h, 10 µM, compound concentration 10 uM, replicate 1
[12] = 48 h, 10 µM, compound concentration 10 uM, replicate 2

Compound: COc1ccc2[nH]c(I)c(CCNC(C)=O)c2c1 [IODOMELATONIN]
- Population Apoptotic (%) [1]: 42%
- Population Fragmented Nuclei (%) [1]: 4%
- Population Healthy Nuclei (%) [1]: 80%
- Population Hoechst High Intensity Objects (%) [1]: 5%
- Population Membrane Permeable-Phenotype (%) [1]: 1%
- Population Mitochondria Different-Phenotype (%) [1]: 43%
- Population Mitotic Cells (%) [1]: 57%
- Population Normal (%) [1]: 94%
- Population Pyknosed Nuclei (%) [1]: 14%
- Population Tubulin-Different-Phenotype (%) [1]: 35%
- Total Cell Count [1]: 388
- Population Apoptotic (%) [2]: 59%
- Population Fragmented Nuclei (%) [2]: 5%
- Population Healthy Nuclei (%) [2]: 84%
- Population Hoechst High Intensity Objects (%) [2]: 7%
- Population Membrane Permeable-Phenotype (%) [2]: 0%
- Population Mitochondria Different-Phenotype (%) [2]: 64%
- Population Mitotic Cells (%) [2]: 40%
- Population Normal (%) [2]: 92%
- Population Pyknosed Nuclei (%) [2]: 10%
- Population Tubulin-Different-Phenotype (%) [2]: 32%
- Total Cell Count [2]: 400
- Population Apoptotic (%) [3]: 38%
- Population Fragmented Nuclei (%) [3]: 11%
- Population Healthy Nuclei (%) [3]: 77%
- Population Hoechst High Intensity Objects (%) [3]: 8%
- Population Membrane Permeable-Phenotype (%) [3]: 0%
- Population Mitochondria Different-Phenotype (%) [3]: 52%
- Population Mitotic Cells (%) [3]: 61%
- Population Normal (%) [3]: 91%
- Population Pyknosed Nuclei (%) [3]: 10%
- Population Tubulin-Different-Phenotype (%) [3]: 29%
- Total Cell Count [3]: 445
- Population Apoptotic (%) [4]: 46%
- Population Fragmented Nuclei (%) [4]: 8%
- Population Hoechst High Intensity Objects (%) [4]: 12%
- Population Mitochondria Different-Phenotype (%) [4]: 62%
- Population Mitotic Cells (%) [4]: 53%
- Population Normal (%) [4]: 87%
- Population Pyknosed Nuclei (%) [4]: 14%
- Population Tubulin-Different-Phenotype (%) [4]: 25%
- Total Cell Count [4]: 316
- Population Apoptotic (%) [5]: 38%
- Population Fragmented Nuclei (%) [5]: 8%
- Population Healthy Nuclei (%) [5]: 80%
- Population Hoechst High Intensity Objects (%) [5]: 3%
- Population Membrane Permeable-Phenotype (%) [5]: 1%
- Population Mitochondria Different-Phenotype (%) [5]: 24%
- Population Mitotic Cells (%) [5]: 61%
- Population Normal (%) [5]: 96%
- Population Pyknosed Nuclei (%) [5]: 11%
- Population Tubulin-Different-Phenotype (%) [5]: 23%
- Total Cell Count [5]: 511
- Population Apoptotic (%) [6]: 44%
- Population Fragmented Nuclei (%) [6]: 9%
- Population Healthy Nuclei (%) [6]: 78%
- Population Hoechst High Intensity Objects (%) [6]: 8%
- Population Membrane Permeable-Phenotype (%) [6]: 0%
- Population Mitochondria Different-Phenotype (%) [6]: 37%
- Population Mitotic Cells (%) [6]: 55%
- Population Normal (%) [6]: 91%
- Population Tubulin-Different-Phenotype (%) [6]: 14%
- Total Cell Count [6]: 497
- Population Apoptotic (%) [7]: 32%
- Population Fragmented Nuclei (%) [7]: 11%
- Population Healthy Nuclei (%) [7]: 77%
- Population Hoechst High Intensity Objects (%) [7]: 5%
- Population Membrane Permeable-Phenotype (%) [7]: 1%
- Population Mitochondria Different-Phenotype (%) [7]: 31%
- Population Mitotic Cells (%) [7]: 67%
- Population Normal (%) [7]: 94%
- Population Pyknosed Nuclei (%) [7]: 10%
- Population Tubulin-Different-Phenotype (%) [7]: 25%
- Total Cell Count [7]: 568
- Population Apoptotic (%) [8]: 40%
- Population Fragmented Nuclei (%) [8]: 5%
- Population Healthy Nuclei (%) [8]: 81%
- Population Hoechst High Intensity Objects (%) [8]: 9%
- Population Membrane Permeable-Phenotype (%) [8]: 0%
- Population Mitochondria Different-Phenotype (%) [8]: 48%
- Population Mitotic Cells (%) [8]: 59%
- Population Normal (%) [8]: 90%
- Population Pyknosed Nuclei (%) [8]: 12%
- Population Tubulin-Different-Phenotype (%) [8]: 21%
- Total Cell Count [8]: 360
- Population Apoptotic (%) [9]: 26%
- Population Fragmented Nuclei (%) [9]: 12%
- Population Healthy Nuclei (%) [9]: 79%
- Population Hoechst High Intensity Objects (%) [9]: 4%
- Population Membrane Permeable-Phenotype (%) [9]: 1%
- Population Mitochondria Different-Phenotype (%) [9]: 19%
- Population Mitotic Cells (%) [9]: 73%
- Population Normal (%) [9]: 95%
- Population Pyknosed Nuclei (%) [9]: 7%
- Population Tubulin-Different-Phenotype (%) [9]: 16%
- Total Cell Count [9]: 770
- Population Apoptotic (%) [10]: 31%
- Population Hoechst High Intensity Objects (%) [10]: 5%
- Population Mitochondria Different-Phenotype (%) [10]: 22%
- Population Mitotic Cells (%) [10]: 68%
- Population Normal (%) [10]: 94%
- Population Pyknosed Nuclei (%) [10]: 8%
- Population Tubulin-Different-Phenotype (%) [10]: 14%
- Total Cell Count [10]: 622
- Population Apoptotic (%) [11]: 23%
- Population Fragmented Nuclei (%) [11]: 16%
- Population Healthy Nuclei (%) [11]: 77%
- Population Hoechst High Intensity Objects (%) [11]: 1%
- Population Membrane Permeable-Phenotype (%) [11]: 1%
- Population Mitochondria Different-Phenotype (%) [11]: 16%
- Population Mitotic Cells (%) [11]: 76%
- Population Normal (%) [11]: 98%
- Population Pyknosed Nuclei (%) [11]: 5%
- Population Tubulin-Different-Phenotype (%) [11]: 11%
- Total Cell Count [11]: 860
- Population Apoptotic (%) [12]: 25%
- Population Fragmented Nuclei (%) [12]: 15%
- Population Healthy Nuclei (%) [12]: 75%
- Population Hoechst High Intensity Objects (%) [12]: 2%
- Population Membrane Permeable-Phenotype (%) [12]: 0%
- Population Mitochondria Different-Phenotype (%) [12]: 24%
- Population Mitotic Cells (%) [12]: 74%
- Population Normal (%) [12]: 97%
- Population Pyknosed Nuclei (%) [12]: 9%
- Population Tubulin-Different-Phenotype (%) [12]: 16%
- Total Cell Count [12]: 613

Compound: CCCCCCNC(=O)Nc1ccc(S(=O)(=O)Nc2ccc(CCNC[C@H](O)COc3ccc(O)cc3)cc2)cc1 [L-755507]
- Population Apoptotic (%) [1]: 35%
- Population Fragmented Nuclei (%) [1]: 8%
- Population Healthy Nuclei (%) [1]: 84%
- Population Hoechst High Intensity Objects (%) [1]: 7%
- Population Membrane Permeable-Phenotype (%) [1]: 0%
- Population Mitochondria Different-Phenotype (%) [1]: 39%
- Population Mitotic Cells (%) [1]: 64%
- Population Normal (%) [1]: 92%
- Population Pyknosed Nuclei (%) [1]: 7%
- Population Tubulin-Different-Phenotype (%) [1]: 28%
- Total Cell Count [1]: 494
- Population Apoptotic (%) [2]: 31%
- Population Fragmented Nuclei (%) [2]: 6%
- Population Healthy Nuclei (%) [2]: 83%
- Population Mitochondria Different-Phenotype (%) [2]: 64%
- Population Mitotic Cells (%) [2]: 68%
- Population Pyknosed Nuclei (%) [2]: 10%
- Population Tubulin-Different-Phenotype (%) [2]: 32%
- Total Cell Count [2]: 403
- Population Apoptotic (%) [3]: 58%
- Population Fragmented Nuclei (%) [3]: 10%
- Population Healthy Nuclei (%) [3]: 74%
- Population Hoechst High Intensity Objects (%) [3]: 17%
- Population Membrane Permeable-Phenotype (%) [3]: 0%
- Population Mitochondria Different-Phenotype (%) [3]: 69%
- Population Mitotic Cells (%) [3]: 41%
- Population Normal (%) [3]: 82%
- Population Pyknosed Nuclei (%) [3]: 14%
- Population Tubulin-Different-Phenotype (%) [3]: 68%
- Total Cell Count [3]: 384
- Population Apoptotic (%) [4]: 71%
- Population Fragmented Nuclei (%) [4]: 8%
- Population Healthy Nuclei (%) [4]: 79%
- Population Hoechst High Intensity Objects (%) [4]: 7%
- Population Mitochondria Different-Phenotype (%) [4]: 87%
- Population Mitotic Cells (%) [4]: 28%
- Population Normal (%) [4]: 92%
- Population Pyknosed Nuclei (%) [4]: 11%
- Population Tubulin-Different-Phenotype (%) [4]: 61%
- Total Cell Count [4]: 341
- Population Apoptotic (%) [5]: 19%
- Population Fragmented Nuclei (%) [5]: 9%
- Population Healthy Nuclei (%) [5]: 80%
- Population Hoechst High Intensity Objects (%) [5]: 5%
- Population Membrane Permeable-Phenotype (%) [5]: 0%
- Population Mitochondria Different-Phenotype (%) [5]: 20%
- Population Mitotic Cells (%) [5]: 80%
- Population Normal (%) [5]: 94%
- Population Pyknosed Nuclei (%) [5]: 9%
- Population Tubulin-Different-Phenotype (%) [5]: 20%
- Total Cell Count [5]: 634
- Population Apoptotic (%) [6]: 30%
- Population Fragmented Nuclei (%) [6]: 11%
- Population Hoechst High Intensity Objects (%) [6]: 4%
- Population Mitochondria Different-Phenotype (%) [6]: 42%
- Population Mitotic Cells (%) [6]: 70%
- Population Normal (%) [6]: 95%
- Population Pyknosed Nuclei (%) [6]: 7%
- Population Tubulin-Different-Phenotype (%) [6]: 22%
- Total Cell Count [6]: 547
- Population Apoptotic (%) [7]: 26%
- Population Fragmented Nuclei (%) [7]: 8%
- Population Healthy Nuclei (%) [7]: 80%
- Population Hoechst High Intensity Objects (%) [7]: 14%
- Population Membrane Permeable-Phenotype (%) [7]: 0%
- Population Mitochondria Different-Phenotype (%) [7]: 59%
- Population Mitotic Cells (%) [7]: 73%
- Population Normal (%) [7]: 85%
- Population Pyknosed Nuclei (%) [7]: 11%
- Population Tubulin-Different-Phenotype (%) [7]: 42%
- Total Cell Count [7]: 461
- Population Apoptotic (%) [8]: 48%
- Population Fragmented Nuclei (%) [8]: 7%
- Population Healthy Nuclei (%) [8]: 83%
- Population Hoechst High Intensity Objects (%) [8]: 9%
- Population Mitochondria Different-Phenotype (%) [8]: 68%
- Population Mitotic Cells (%) [8]: 51%
- Population Normal (%) [8]: 90%
- Population Pyknosed Nuclei (%) [8]: 9%
- Population Tubulin-Different-Phenotype (%) [8]: 51%
- Total Cell Count [8]: 402
- Population Apoptotic (%) [9]: 10%
- Population Fragmented Nuclei (%) [9]: 12%
- Population Healthy Nuclei (%) [9]: 81%
- Population Hoechst High Intensity Objects (%) [9]: 3%
- Population Membrane Permeable-Phenotype (%) [9]: 2%
- Population Mitochondria Different-Phenotype (%) [9]: 16%
- Population Mitotic Cells (%) [9]: 89%
- Population Normal (%) [9]: 96%
- Population Pyknosed Nuclei (%) [9]: 6%
- Population Tubulin-Different-Phenotype (%) [9]: 15%
- Total Cell Count [9]: 1052
- Population Apoptotic (%) [10]: 15%
- Population Fragmented Nuclei (%) [10]: 13%
- Population Healthy Nuclei (%) [10]: 80%
- Population Hoechst High Intensity Objects (%) [10]: 5%
- Population Mitochondria Different-Phenotype (%) [10]: 24%
- Population Mitotic Cells (%) [10]: 84%
- Population Normal (%) [10]: 94%
- Population Tubulin-Different-Phenotype (%) [10]: 20%
- Total Cell Count [10]: 775
- Population Apoptotic (%) [11]: 46%
- Population Fragmented Nuclei (%) [11]: 15%
- Population Healthy Nuclei (%) [11]: 75%
- Population Hoechst High Intensity Objects (%) [11]: 11%
- Population Membrane Permeable-Phenotype (%) [11]: 1%
- Population Mitochondria Different-Phenotype (%) [11]: 36%
- Population Mitotic Cells (%) [11]: 53%
- Population Normal (%) [11]: 88%
- Population Pyknosed Nuclei (%) [11]: 9%
- Population Tubulin-Different-Phenotype (%) [11]: 32%
- Total Cell Count [11]: 598
- Population Apoptotic (%) [12]: 65%
- Population Fragmented Nuclei (%) [12]: 13%
- Population Healthy Nuclei (%) [12]: 80%
- Population Hoechst High Intensity Objects (%) [12]: 8%
- Population Membrane Permeable-Phenotype (%) [12]: 0%
- Population Mitochondria Different-Phenotype (%) [12]: 47%
- Population Mitotic Cells (%) [12]: 34%
- Population Normal (%) [12]: 91%
- Population Pyknosed Nuclei (%) [12]: 5%
- Population Tubulin-Different-Phenotype (%) [12]: 39%
- Total Cell Count [12]: 596
